Screening results deposited in PubChem by several laboratories.
The list is not random: actives were taken first. Their share in the collection is about 1.8%.
NTR1 ag = agonists of human NTR1, primary screen, imaging, U2OS cells, beta-arrestin-GFP, high content; activation, % at 20 µM; 0.17% of 330,000 active; NTR1-U2OS beta-arrestin-GFP spot imaging, agonist mode;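 active = activation at or above 40% of the spot to cytoplasm intensity ratio, with at least 20 cells analyzed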;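 note: 0% = DMSO without peptide and 100% = 100 nM NTR1 peptide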
MC4R barr agon = MC4R agonists recruiting beta-arrestin, primary screen, cell-based, luminescence, agonist arm of biased-ligand search; Melanocortin receptor 4 (Homo sapiens), P32245; U2OS MC4R beta-arrestin complementation; percent of melanotan II response, DMSO zero; activation, % at 8.9 µM; 0.98% of 360,000 active;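 active = activation above a per-plate cutoff, the mean activation of sample wells on that plate plus 3 SD, cut at about 8% in these data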
Target sequence (P32245 whole entry, looked up): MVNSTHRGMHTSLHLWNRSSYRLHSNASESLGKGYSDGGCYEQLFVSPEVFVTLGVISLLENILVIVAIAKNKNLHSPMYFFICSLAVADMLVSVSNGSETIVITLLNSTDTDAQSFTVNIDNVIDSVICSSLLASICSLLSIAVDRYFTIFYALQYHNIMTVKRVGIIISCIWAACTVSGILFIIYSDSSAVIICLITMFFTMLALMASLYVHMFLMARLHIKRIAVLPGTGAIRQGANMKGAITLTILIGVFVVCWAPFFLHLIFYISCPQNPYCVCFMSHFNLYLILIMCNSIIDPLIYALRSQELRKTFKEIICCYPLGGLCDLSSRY
MC4R antag cAMP = MC4R antagonists of cAMP signaling, primary screen, cell-based, TR-FRET, antagonist arm of biased-ligand search; 0.48% of 360,000 active; Melanocortin receptor 4 (Homo sapiens), P32245; MC4R-expressing cells, MTII-stimulated cAMP, LANCE TR-FRET; inhibition, % at 6.5 µM;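 active = inhibition above its plate's cutoff, the mean of tested wells on that plate plus 3 SD, cut at about 29% in these data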;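 note: 0% = Melanotan II alone and 100% = Melanotan II plus saturating MCL0020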
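Test system: U2OS cells stably expressing human melanocortin 4 receptor (MC4R); also added: Melanotan II challenge; compound: 6.5 µM single dose; timing: 30-min compound preincubation, 1-h Melanotan II challenge, 1-h detection, room temperature; signal: Eu-cAMP/anti-cAMP TR-FRET, emission 671 nm; repeats: one well per compound, no replicates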
AI-2 QS mod = Vibrio harveyi AI-2 quorum sensing modulators, primary screen, JMH597 strain, luminescence/OD600 ratio. AID 2094, 2009. 0.4% of 300,000 active. Vibrio harveyi JMH597 AI-2 luminescence/OD600 ratio, 9 h; active compounds read low; strain lacks LuxN and CqsS sensors; 0 = neutral-control median. activity change, % at 7.5 µM; in the data active = activity change below about -75%, passing the limit was not always enough;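 note: luminescence divided by OD600 gain over 9 h not by final OD600 alone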
Starred values were filed as active, the others as inactive; nt = no result given.

SMILES	NTR1 ag	MC4R barr agon	MC4R antag cAMP	AI-2 QS mod
CCC(=O)NC(c1cccs1)c1cc(Cl)c2cccnc2c1O (stereo not given)	1	-4	6	30
COCC(=O)N(C)C[C@H]1Oc2ncc(Br)cc2C(=O)N([C@@H](C)CO)C[C@H]1C	nt	-1	6	nt
CCOC(=O)C1(Cc2cccc(OC)c2)CCCN(C(=O)CNC(C)=O)C1 (stereo not given)	0	0	1	1
CC(=O)c1c(O)cc(O)cc1O	nt	0	-2	nt
CCOc1ccc(Cn2nnc(C(=O)Nc3cc(C)cc(C)c3)c2N)cc1	5	9.4*	-9	24
COc1cccc(C(=O)Nc2ccc3nc(N4CCN(c5ncccn5)CC4)cc(C)c3c2)c1OC	47*	nt	nt	nt
CNC(=S)N/N=C/c1c(C)nn(-c2ccccc2)c1Cl	1	-1	12	0
Cc1cc(S(=O)(=O)Nc2c(NC3CCCCC3)c3ccccc3oc2=O)ccc1F	5	8.4*	6	12
COC(=O)[C@H](Cc1ccccc1)[C@@H](C)OS(N)(=O)=O	0	-1	5	7
CCS(=O)(=O)c1ccc(O)c(NC(=O)c2ccc(S(=O)(=O)N3CCCCCC3)cc2)c1	1	-2	6	nt
NC(=O)C1(N2CCCCC2)CCN(C(=S)Nc2ccc(F)cc2)CC1	0	8.5*	-2	7
CCN1C(=O)/C(=C/c2cccs2)N(C)C1=S	1	-3	-8	-3
Cc1cc(NS(=O)(=O)c2ccc(NC(=O)Cc3cccs3)cc2)no1	4	2	-1	-78*
COc1ccc(Cc2nnc(NC(=O)CSc3ccc(C)cc3)s2)cc1	4	8	3	22
CCOC(=O)C1=C(CSc2nccn2C)NC(=O)NC1c1ccc2c(c1)OCO2 (stereo not given)	-1	9.2*	4	12
Cc1ccccc1OCC(O)CN1CCN(c2ccc(Cl)cc2)CC1 (stereo not given)	2	8.2*	8	7
O=C(NCc1ccco1)c1ccc([N+](=O)[O-])o1	1	-1	0	-165*
O=C1CCCCC1C(Nc1ccc(Cl)cc1)c1ccccc1 (stereo not given)	11	8.9*	2	3
O=C(OCC(=O)N1CCC(Cc2ccccc2)CC1)c1ccccc1O	3	1	12	nt
COC(=O)Cn1nc(-c2ccccc2)n(-c2ccccc2)c1=S	1	0	2	30
O=C(Cc1coc2ccc3ccccc3c12)NC1CCCc2ccccc21 (stereo not given)	4	9.1*	5	19
CSc1cccc(NC(=O)C(=O)NCc2ccccc2)c1	0	8.7*	-4	20
CN(CC(=O)Nc1ccc(OC(F)(F)F)cc1)C1CCCCC1	-1	1	-3	10
CC(=O)Nc1ccc(NC(=O)CNC(=O)c2sc3ccccc3c2Cl)cc1	1	0	5	17
O=C(CSc1c(F)c(F)cc(F)c1F)Nc1ccc(C2SCCS2)cc1	2	8.5*	6	4
SMILES	NTR1 ag	MC4R barr agon	MC4R antag cAMP	AI-2 QS mod
CCC(C)(C)NC(=O)CN(C(=O)C(=O)Nc1ccc2c(c1)OCCO2)N1CCOCC1	-1	1	5	46
O=C(C1CC(=O)N(c2ccccc2F)C1)N1CCOCC1 (stereo not given)	1	-2	17	nt
CC(=O)N1CCN(C(=O)CCCNC(=O)c2ccc(Cl)cc2)CC1	0	-1	1	30
Cc1ccc(O)c(NC2=C(Cl)C(=O)N(Cc3ccccc3)C2=O)c1	nt	8.7*	2	-14
Cc1ccc(S(=O)(=O)Nc2nc(-c3ccc(F)cc3)cs2)cc1	1	-1	8	-92*
Cc1scc(C(=O)N/N=C/c2ccc([N+](=O)[O-])o2)c1C	-1	-2	-14	-91*
CC(=O)n1cc(Nc2ccccc2C(=O)O)c2ccccc21	-2	-1	-5	21
O=C(N/N=C/C(Br)=C/c1ccccc1)C(O)c1ccccc1 (stereo not given)	2	2	4	-8
O=C1OC(N2C(=O)CC[C@H]2C(=O)Nc2ccc3c(c2)OCO3)c2ccccc21 (stereo not given in full)	-1	-1	4	-16
Cc1noc(C)c1C(=O)N1CCC1(C)C(=O)NS(=O)(=O)c1cccc(Cl)c1 (stereo not given)	nt	0	-1	nt
O=C(N/N=C/c1ccco1)C1CC1c1ccccc1 (stereo not given)	-1	1	0	-86*
COc1ccc(-c2n(CC(=O)OC3CC(C)CCC3C(C)C)c3ccccc3[n+]2C)cc1 (stereo not given)	nt	3	-2	15
CCC(C(=O)OCC(=O)Nc1ccc(F)cc1)c1ccccc1 (stereo not given)	-3	-1	11	nt
Cc1cccc(OCC(=O)NCC(=O)N/N=C/c2cc(Br)cc(Br)c2O)c1	52*	1	10	21
Cc1nn(CCO)c2nc(-c3cccs3)cc(C(F)(F)F)c12	5	8.5*	-6	54
O=C1ON=C(c2ccccc2)/C1=C/c1ccc(-c2ccccc2[N+](=O)[O-])o1	nt	-1	32*	nt
COC(=O)c1ccccc1NC(=O)C1CCN(c2ncnc3c2nc2n3CCCCC2)CC1	6	-2	1	-5
COc1ccccc1C(=O)Nc1nnc(S(=O)(=O)N2CCN(c3ccc(F)cc3)CC2)s1	2	-1	8	16
COc1ccc(C(=O)NNC(=S)NC(=O)c2ccco2)cc1	-1	-2	6	-149*
Cc1ccc2[nH]cc(CCNS(=O)(=O)c3ccc(F)cc3)c2c1	2	2	22	-21
O=C(O)/C=C/C(=O)c1ccc2c(c1)CCc1ccccc1-2	15	-5	15	-89*
COC(=O)c1c(C)[nH]c(C(=O)OCc2csc(CC(=O)Nc3ccccc3C)n2)c1C	1	-1	0	nt
